# Several values for one entry are separate records, joined by “and”; a condition that tells them apart may be missing. Equal entries are not always repeated. Where two headings read alike, the source gives them in different places.
# Legend:
# [1] = Competitive binding of ^241Am in beagle plasma; details: 3 nM ^241Am nitrate, 37°C; for logistic equation parameter a (slope) / logistic equation parameter b (inflection point) / logistic equation parameter c (asymptote, fraction of bound ^241Am): estimate ± 95% conf. interval
# Procedure, shortened: (§1)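 Ligand stocks were in 10 mM sodium phosphate, pH 7.4, and added to plasma at 0.5–750 µM final, with ^241Am nitrate (stock in 1 M HCl). Samples were incubated at 37°C with mild agitation, then protein-bound Am was removed on a 3K ultrafilter (14,000×g, 30 min). Ligand-bound and cationic Am in the filtrate were separated on strong cation-exchange spin columns, and each fraction was gamma-counted (40–80 keV). Bound fraction was fitted against log concentration by logistic Gauss-Newton regression, and EC50 was taken at half of the asymptote.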
# [2] = Competitive binding of ^241Am in rat plasma; details: 3 nM ^241Am nitrate, 37°C; for logistic equation parameter a (slope) / logistic equation parameter b (inflection point) / logistic equation parameter c (asymptote, fraction of bound ^241Am): estimate ± 95% conf. interval
# Procedure, shortened: as §1
# [3] = Competitive binding of ^241Am in human plasma; details: for EC50 / EC90 / logistic equation parameter a (slope) / logistic equation parameter b (inflection point) / logistic equation parameter c (asymptote, fraction of bound ^241Am): human plasma, 3 nM ^241Am nitrate, 37°C; for logistic equation parameter a (slope) / logistic equation parameter b (inflection point) / logistic equation parameter c (asymptote, fraction of bound ^241Am): estimate ± 95% conf. interval
# Procedure, shortened: as §1
# Ionization = assay type: physicochemical; details: 5 mM ligand in 0.15 M KCl
# Procedure, shortened: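 The free ligand was titrated with acid and then with base. After each addition it was equilibrated for 30 s, and pH was then read on a glass electrode with an Ag/AgCl reference. Ligand integrity was checked afterwards by HPLC with charged aerosol detection. Constants were calculated from three replicates.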
# [4] = Solvent extraction study of the Am; assay type: binding; details: for calculated formation constant (log K) of the ^241Am-ligand complex: calculated from lg β^cond and pKa values; for conditional stability constant (lg β^cond) of the ^241Am complex: pH 1.3, I = 0.1 M NaCl, 25°C, 0.1 M HDEHP in dodecane
# Procedure, shortened: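 Tracer ^241Am (16.7 MBq L-1) was partitioned between the organic and aqueous phases, with ligand at 0.05–100 µM in the aqueous phase. Samples were vortexed, shaken for 60 min, and centrifuged (10,000×g, 10 min). Both phases were gamma-counted (40–80 keV window), in triplicate. D0 came from a ligand-free aqueous phase. lg β^cond was obtained from a linear fit of […] against ligand concentration, and formation constants were then derived using the pKa values.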
# [5] = Pharmacokinetics of C2E2 in beagle dogs; assay type: in vivo
# Procedure, shortened: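 Dogs were 8–10 months old and weighed 10.1–12.0 kg. They were fasted overnight and dosed by gavage (12.05 mg mL-1 solution), with food returned about 2 h later. Jugular blood was drawn pre-dose and at 0.5–24 h into fluoride/oxalate tubes. Plasma was acidified with 20% formic acid and stored at –80 °C. Analysis was by LC/MS/MS with ^13C internal standards; the acid metabolite was measured as its Fe(III) complex in negative-ion mode. Data were fitted to a two-compartment model.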
# [6] = assay type: in vivo, beagle; details: beagles, 100 mg kg^−1 oral C2E2
# [7] = reported for DTPA; cited from earlier work
# [8] = ref Martell, 1982; cited from earlier work
# [9] = oral; ref Volf, 1984; cited from earlier work
# [10] = cited from earlier work; for stability constant (log K) of the americium complex: ref Ansoborlo et al., 2007
# [11] = 100 mg kg^−1 oral, two-compartment model
Molecule,EC50 [1],EC90 [1],logistic equation parameter a (slope) [1],logistic equation parameter b (inflection point) [1],"logistic equation parameter c (asymptote, fraction of bound ^241Am) [1]",EC50 [2],EC90 [2],logistic equation parameter a (slope) [2],logistic equation parameter b (inflection point) [2],"logistic equation parameter c (asymptote, fraction of bound ^241Am) [2]",EC50 [3],EC90 [3],logistic equation parameter a (slope) [3],logistic equation parameter b (inflection point) [3],"logistic equation parameter c (asymptote, fraction of bound ^241Am) [3]",pKa1 (Ionization),pKa2 (Ionization),pKa3 (Ionization),calculated formation constant (log K) of the ^241Am-ligand complex [4],conditional stability constant (lg β^cond) of the ^241Am complex [4],also measured
"CCOC(=O)CN(CCN(CCN(CC(=O)O)CC(=O)O)CC(=O)O)CC(=O)O [C2E1, monoethyl ester of DTPA]",2.02 µM,5.87 µM,0.57 ± 0.13,2.02 ± 0.38,61.69 ± 1.4,25.5 µM,60.1 µM,0.06 ± 0.01,25.50 ± 3.36,45.74 ± 1.51,5.26 µM,19 µM,0.16 ± 0.03,5.26 ± 0.74,55.22 ± 1.06,9.63 ± 0.03,6.35 ± 0.38,2.99 ± 0.05,21.7 ± 0.5,2.46,pKa4 (Ionization): 1.72 ± 1.5; pKa5 (Ionization): 1.18 ± 0.45; pKa6 (Ionization): < 1.5; pKa7 (Ionization): < 1.5
"CCOC(=O)CN(CCN(CCN(CC(=O)O)CC(=O)OCC)CC(=O)O)CC(=O)O [C2E2, DTPA diethyl ester]",4.91 µM,10.8 µM,0.37 ± 0.02,4.91 ± 0.18,64.79 ± 0.50,46.2 µM,101 µM,0.04 ± 0.00,46.17 ± 3.43,54.62 ± 1.58,8.87 µM,18.4 µM,0.23 ± 0.04,8.87 ± 0.80,60.29 ± 1.25,9.40 ± 0.02,4.68 ± 0.02,3.52 ± 0.03,19.6 and 19.6 ± 0.2,1.36,"fraction of the absorbed dose metabolized to C2E1 or DTPA ([5]; 100 mg kg^−1 oral): ~ 2%; difference between AUC0–24 of males and females ([5]; 100 mg kg^−1 oral, two males and two females): no significant difference; elimination half-life from the first compartment [5, 11]: 0.69 h; elimination half-life from the second compartment [5, 11]: 6.66 h; time to peak plasma concentration after administration ([5]; single 100 mg kg^−1 oral gavage): 1 h; difference between concentration required for chelation in humans and dogs ([3]; human vs dog plasma): less than 2 fold; difference between concentration required for chelation in humans and rats ([3]; human vs rat plasma): greater than 5 fold; time plasma concentration is above the 50% maximal binding threshold [6]: 4.7 h; pKa4 (Ionization): 1.87 ± 0.05; pKa5 (Ionization): 1.76 ± 0.05; pKa6 (Ionization): 1.45 ± 0.09; stability of the ^241Am complex lower than that of the DTPA-^241Am complex [4]: 6 log units; strength of americium binding relative to the strongest ligand in the plasma ([4]; compared with the americium-transferrin complex): nine orders of magnitude higher"
"O=C(O)CN(CCN(CC(=O)O)CC(=O)O)CCN(CC(=O)O)CC(=O)O [DTPA, Diethylenetriaminepentaacetic acid, reference compound]",1.08 µM,2.25 µM,1.87 ± 0.69,1.08 ± 0.18,54.75 ± 2.16,5.36 µM,12.4 µM,0.31 ± 0.03,5.36 ± 0.43,35.69 ± 0.85,2.82 µM,5.05 µM,0.98 ± 0.13,2.82 ± 0.30,55.88 ± 1.40,–,–,–,25.4 ± 0.3,2.70,pKa1 [7]: 10.51 ± 0.01; pKa2 [7]: 8.54 ± 0.02; pKa3 [7]: 4.31 ± 0.02; pKa4 [7]: 2.55 ± 0.05; pKa5 [7]: 1.80 ± 0.05; pKa6 [7]: 1.60 ± 0.15; pKa7 [7]: 1.45 ± 0.15; stability constant (log K) with iron [8]: 28.0; bioavailability [9]: ~ 3%
O=C(O)CC(O)(CC(=O)O)C(=O)O [citrate],–,–,–,–,–,–,–,–,–,–,–,–,–,–,–,–,–,–,–,–,stability constant (log K) of the americium complex [10]: 8.6
O=[N+]([O-])O [nitrate],–,–,–,–,–,–,–,–,–,–,–,–,–,–,–,–,–,–,–,–,"affinity for americium (log K) ([10]; ref Silva and OECD Nuclear Energy Agency., 1995): 1.3"
transferrin: plasma protein that binds about 30% of the total ^241Am,–,–,–,–,–,–,–,–,–,–,–,–,–,–,–,–,–,–,–,–,stability constant (log K) of the americium complex [10]: 10.4

# From article PMC4339263 (Health physics, 2015)
